# Measurements from different studies.
# Protocols differ between the studies behind these lines.
# Cell line: A549
Structure (SMILES),effect on,method,time,IC50 [µM]
COc1ccccc1OCCN1CCOC(COc2cccc3[nH]c4ccccc4c23)C1 (stereo not shown),cell growth or viability,CCK-8,72 h,> 100
CN1CCN(CCCn2cccc2/C=N/NC(=O)Nc2cc3c(Nc4ccc(F)c(Cl)c4)ncnc3cc2O[C@H]2CCOC2)CC1,cell growth or viability,MTT,72 h,4.06
Cc1ccc(C)n1-c1ccc(-c2nnc(S)s2)cc1,cell growth or viability,MTT,72 h,223
COc1cccc2c1C(=O)c1c(O)c3c(c(O)c1C2=O)C[C@@](O)(C(=O)CO)C[C@@H]3O[C@H]1C[C@H](N)[C@H](O)[C@H](C)O1,cell growth or viability,MTT,48 h,2.42
COc1ccc(NC(=O)NNC(=O)c2cccc(Nc3nccc(-c4cccnc4)n3)c2)c(OC)c1,cell growth or viability,MTT,24 h,> 40
CN(C)C/C=N/NC(=O)Nc1cc2c(Nc3ccc(F)c(Cl)c3)ncnc2cc1O[C@H]1CCOC1,cell growth or viability,MTT,72 h,5.38
COc1ccccc1OCCN(C)CC(O)COc1cccc2[nH]c3ccccc3c12 (stereo not shown),cell growth or viability,CCK-8,72 h,33.3
Cc1c(OCC(F)(F)F)ccnc1COc1ccc(NC(=O)Nc2ccc(Cl)cc2)cc1,cell growth or viability,MTT,72 h,2.39
COc1cccc(/C=C2\SC(=S)N(CC(=O)Nc3ccccc3)C2=O)c1,cell growth or viability,MTT,,32
C=C(Cl)C(=O)Nc1cc(Nc2nc(Nc3cnn(C)c3)c3sccc3n2)c(OC)cc1N(C)CCN(C)C,cell growth or viability,MTT,,0.441
CC1=C(O)C(=O)C=C2C1=CC=C1[C@@]2(C)CC[C@@]2(C)[C@@H]3C[C@](C)(C(=O)OCCCCCCCCO)CC[C@]3(C)CC[C@]12C,cell growth or viability,MTT,48 h,4.13
COc1cccc2c1C(=O)c1c(O)c3c(c(O)c1C2=O)C[C@@](O)(C(=O)CO)C[C@@H]3O[C@H]1C[C@H](N)[C@H](O)[C@H](C)O1,cell growth or viability,MTT,24 h,> 100
CN1C(=O)/C(=N\NC(=O)c2cc3ccccc3[nH]2)c2ccccc21,cell growth or viability,,,4.04
COC(=O)/C=C/C=C/c1ccc2c(c1)OCO2,cell growth or viability,SRB,,162
COc1cc(/C=C/C(=O)C(=Cc2cccc(OC)c2OC)C(=O)/C=C/c2ccc(O)c(OC)c2)ccc1O,colony formation,,9 days,~0.4
C#Cc1cccc(Nc2ncnc3cc(OCCOC)c(OCCOC)cc23)c1,cell growth or viability,MTT,,19.4
COc1cc2ncnc(Nc3ccc(F)c(Cl)c3)c2cc1NC(=O)N/N=C/CN1CCCCC1,cell growth or viability,MTT,72 h,5.63
Brc1ccc(Nc2nc(N/N=C\c3c[nH]c4ccccc34)nc(Nc3ccccc3)n2)cc1,cell growth or viability,SRB,72 h,11.6
O=C(NC(=S)NCc1ccc(CNC(=S)NC(=O)c2ccc3ccccc3c2)cc1)c1ccc2ccccc2c1,cell growth or viability,,48 h,2.82
COc1ccc(NC(=O)Nc2ccc(OCc3ncc(C)c(OC)c3C)cc2)cc1,cell growth or viability,MTT,72 h,12.9
Cn1c(=O)c2c(ncn2Cc2nnc(SCC(=O)Nc3ccccc3)n2-c2ccccc2)n(C)c1=O,cell growth or viability,MTT,,143
COc1cc(N(C)CCN(C)C)c(NC(=O)/C=C/C(C)C)cc1Nc1nc(Nc2cnn(C)c2)c2sccc2n1,cell growth or viability,MTT,,0.44
